Experimental data from ChEMBL document CHEMBL4431364, “Discovery and synthetic optimization of a novel scaffold for hydrophobic tunnel-targeted autotaxin inhibition” (Bioorg Med Chem, 2016).

Legend:
[1] = molecular target: T1, Autotaxin (Homo sapiens, UniProt Q13822); assay: Inhibition of C-terminal FLAG tagged human recombinant ATX expressed in insect sf9 cells at 10 uM using FS-3 as substrate measured every 2 mins for 60 mins by FRET assay
Procedure, shortened: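 10 μM compound with 10 nM human FLAG-fusion ATX in pH 8.0 Tris buffer (30 μM BSA, 1 mM CaCl2, 1 mM MgCl2, 5 mM KCl, 140 mM NaCl) and 1 μM FS-3. Fluorescence at ex 485/em 520 nm read every 2 min for 60 min at 37 °C. Normalized to no-ATX (0%) and ATX without compound (100%). Triplicate.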

[2] = molecular target: T1, Autotaxin; assay: Inhibition of C-terminal FLAG tagged human recombinant ATX expressed in insect sf9 cells at 10 uM using pNP-TMP as substrate measured every 2 mins for 60 mins by absorbance

Row | Structure (SMILES) | inhibition [1] [%] | inhibition [2] [%]
1 | O=C1N=C(Nc2ccccc2)SC1Cc1ccc(-c2cccc(Br)c2)o1 (stereo not drawn) | -0.74 | –
2 | Cc1nc(N2CCN(c3ccccc3F)CC2)c2c(C)c(C)sc2n1 | -2.48 | –
3 | O=C(O)c1ccc(N2CCN(C(=O)COc3cccc(F)c3)CC2)cc1 | 32.3 | –
4 | CCCC#CC(=O)NCC(=O)Nc1ccc2c3c(cccc13)-c1ccccc1-2 | 6.06 | –
5 | CCc1nc(C)cc(NCC(=O)C2(O)CC3(C)CCC4C5C=CC(=O)C=C5CCC45C3C25)c1O (stereo not drawn) | 17.5 | –
6 | O=C(O)c1ccc(N2CCN(C(=O)COc3ccc(Cl)cc3Cl)CC2)cc1 | 23.9 | 9.7
7 | O=C(COc1ccccc1F)N1CCN(c2ccccc2[N+](=O)[O-])CC1 | 25.6 | -1.8
8 | O=C(O)c1ccc(N2CCN(C(=O)COc3ccc(F)cc3)CC2)cc1 | 0.9 | -6.5
9 | CC(C)COc1cnc(SSc2ncc(OCC(C)C)cn2)nc1 | 20.6 | –
10 | COc1ccc(C2OCC3OC(OC)C(O)C(O)C3O2)cc1OCc1ccccc1 (stereo not drawn) | -4.83 | –
11 | Cc1c(Br)cc(C(=O)OCC(=O)c2ccccc2)c(C)c1C | 6.54 | –
12 | O=C(Nc1ccccc1)N1CC(O)C(N2CCN(Cc3ccccc3)CC2)C1 (stereo not drawn) | 2.55 | –
13 | COc1ccccc1N1CCN(/N=C(\C)c2ccc3ccccc3c2)CC1 | -0.74 | –
14 | O=C(COc1ccc(F)cc1)N1CCN(c2cccc([N+](=O)[O-])c2)CC1 | 48.1 | 8.9
15 | O=C(O)c1ccccc1N1CCN(C(=O)COc2ccc(Cl)cc2Cl)CC1 | 27.6 | -7.9
16 | Cc1cc(C(=O)CSc2ccc(Cl)cc2)cc(C)c1OC(=O)N(C)C | 6.06 | –
17 | O=C(COc1ccccc1F)N1CCN(c2cccc([N+](=O)[O-])c2)CC1 | 15.2 | –
18 | O=C(O)c1ccc(N2CCN(C(=O)COc3cccc(C(F)(F)F)c3)CC2)cc1 | 43 | –
19 | O=C(c1ccco1)N1CCN(C(=O)C2CCCN2C(=O)CC2C=CCC2)CC1 (stereo not drawn) | 5.7 | –
20 | C=C(C)c1cccc(C(C)(C)NC(=O)N2CCN(C(=O)OCC)CC2)c1 | 10.5 | –
21 | CCC(C)c1ccc(OCC(=O)Nc2cc(OC)c(OC)cc2C(=O)O)cc1 (stereo not drawn) | -8.29 | –
22 | O=C(O)c1ccccc1N1CCN(C(=O)COc2ccc(F)cc2)CC1 | 11.5 | -7.2
23 | O=C(O)c1ccccc1N1CCN(C(=O)COc2cccc(F)c2)CC1 | -5.5 | -4.8
24 | CCc1ccc(OCC(=O)Nc2ccc(-c3nc4ccccc4o3)cc2)cc1 | 34.7 | –

Row | Structure (SMILES) | inhibition [1] [%] | inhibition [2] [%]
25 | COc1ccc(C(=O)Oc2c(Br)cc(Br)c3cccnc23)cc1 | 0.32 | –
26 | COc1cc(C(=O)Nc2ccc(C(C)=O)cc2)c(Br)c(OC)c1OC | 16.9 | –
27 | Clc1ccc(Cl)c2c1CC(N1CCN(c3ncccn3)CC1)S2 (stereo not drawn) | 9.03 | –
28 | CC1=NC(c2cccc(C)c2)C(O)=C1/C=C1/C(=O)N(c2ccc(C)cc2C)N=C1C (stereo not drawn) | 10.5 | –
29 | Cc1ccc2cc3c(nc2c1)sc1c(SCC(=O)NCc2ccco2)ncnc13 | 13.4 | –
30 | O=C(O)c1ccccc1N1CCN(C(=O)COc2ccccc2F)CC1 | -7.6 | -5.7
31 | COc1ccc(/C(N)=N/OC(=O)COc2ccc(C(C)(C)C)cc2Br)cc1OC | 6.68 | –
32 | CC(C)(C)CN(Cc1cccc(CN)c1)C(=O)c1ccc(-c2ccccc2)nc1 | 32.5 | –
33 | O=C(O)c1ccc(N2CCN(C(=O)COc3cc(Cl)cc(Cl)c3)CC2)cc1 | 46.7 | 27.8
34 | CCCCOc1ccc(S(=O)(=O)N2CC(NCc3ccco3)CC2C(=O)CNO)cc1 (stereo not drawn) | 38 | –
35 | Cc1cc(NC(=O)CSc2nc3sc4c(c3c(=O)[nH]2)CCC(C)C4)no1 (stereo not drawn) | 11 | –
36 | Cc1ccc2cc(C#N)c(N3CCCN(C(=O)c4ccc(F)cc4F)CC3)nc2c1 | 46.4 | –
37 | O=S(=O)(c1ccc(OC(F)(F)F)cc1)N1CCC(N2CCN(c3ccccc3F)CC2)CC1 | 8.43 | –
38 | O=C(COc1cccc(C(F)(F)F)c1)N1CCN(c2ccccc2[N+](=O)[O-])CC1 | 49.2 | 35.4
39 | Cc1ccc(SCC(=O)Nc2ccc(C(=O)NC(C)(C)C)cc2)cc1 | 8.67 | –
40 | Cn1ncc2c(Cl)nc(-c3cc4cc([N+](=O)[O-])ccc4o3)nc21 | -0.99 | –
41 | CC(C)CC1C(=O)NC(C)CN1C(=O)c1ccc(-c2ccccc2)cc1 (stereo not drawn) | 32.8 | –
42 | C=C(Br)C(=O)N1CCN(C(=O)CCSc2ccc3ccccc3c2)CC1 | 46.4 | –
43 | CSc1cccc2c(C)cc(N3CCN(c4ccc(F)cc4)CC3)nc12 | 9.17 | –
44 | Cn1ncc(Cl)c1C(=O)NC1CCC(C(C)(C)C)CC1 (stereo not drawn) | 15 | –
45 | N#C/C(=C\c1ccc(-c2cc([N+](=O)[O-])ccc2Cl)o1)C(=O)Nc1ccccc1C(=O)O | 3.59 | –
46 | Cc1ccccc1Nc1nc(C2(C)CC3(CC(COCC(C)C)OC3=O)C(=O)O2)cs1 (stereo not drawn) | 40.8 | –
47 | CC(C)(C)CN(Cc1cccc(CN)c1)C(=O)c1ccc(-c2ccc(F)cc2)nc1 | 19.8 to 42.8 | –
48 | Cc1oc(C(C)(C)C)cc1C(=O)NCCNC(=O)c1cc(C(C)(C)C)oc1C | 7.68 | –

Row | Structure (SMILES) | inhibition [1] [%] | inhibition [2] [%]
49 | O=C(COc1ccccc1Cl)N1CCN(c2ccccc2[N+](=O)[O-])CC1 | 47.1 | 18.7
50 | Cc1cc(C(F)(F)F)nc2sc3c(c12)NC(c1c(Br)cnn1C)NC3=O (stereo not drawn) | -1.36 | –
51 | CN(C)CCCCN(CCCN(C)C)Cc1cccc2ccccc12 | 36.2 | –
52 | COc1ccc(/C=N/c2cc(C)ccc2C)cc1OC | -2.55 | –
53 | Cn1cc(Cl)c(C2NN=C(SCC(=O)Nc3ccc(C(C)(C)C)cc3)S2)n1 (stereo not drawn) | 43.4 | –
54 | CCc1cc2c(cc(C(=O)NCCc3ccc(OC)c(OC)c3)n2C)s1 | 35.1 | –
55 | COc1ccc2oc(C(=O)NCCNC(=O)C3C(C=C(C)C)C3(C)C)cc2c1 (stereo not drawn) | 25.5 | –
56 | Cc1cc(C)c(C)c(S(=O)(=O)N2CCN(c3ncnc4sc(C)c(C)c34)CC2)c1C | 19.8 | –
57 | O=c1/c(=C/C=C/c2ccc([N+](=O)[O-])o2)sc2nc3ccccc3n12 | 5.82 | –
58 | CC[n+]1c(Cc2nn3c(C)cc(C)nc3[n+]2CC)nn2c(C)cc(C)nc21 | 2.48 | –
59 | CCCCC(CC)C(=O)Nc1nnc(C2CCCCC2)s1 (stereo not drawn) | 7.68 | –
60 | CON1CC/C(=C\c2cc(C(C)(C)C)c3c(c2)C(C)(C)CO3)C1=O | 30.3 | –
61 | COC(CNCc1cc(Cl)c(CNCC(OC)OC)cc1Cl)OC | 18.6 | –
62 | O=C(O)c1ccc(N2CCN(C(=O)COc3ccccc3C(F)(F)F)CC2)cc1 | 10.9 | -0.8
63 | CCCCCCCCCCCC[N+](C)(C)CC(O)C(O)C(O)C(O)CO (stereo not drawn) | 36.7 | –
64 | CCc1ccc2c(c1)c1nnc(SCC(=O)Nc3nnc(C(C)C)s3)nc1n2C | 21.7 | –
65 | O=C(COc1ccccc1Cl)N1CCN(c2cccc([N+](=O)[O-])c2)CC1 | 41.9 | 4.9
66 | O=C(COc1ccccc1Cl)N1CCN(c2ccc([N+](=O)[O-])cc2)CC1 | 46.1 | –
67 | Cn1ncc2c1ncn1nc(-c3ccc(Cn4cc(Cl)cn4)o3)nc21 | -1.86 | –
68 | O=C(O)c1ccc(N2CCN(C(=O)COc3ccccc3F)CC2)cc1 | 6.1 | –
69 | CC(C)c1ccc(NC(=O)c2cc([N+](=O)[O-])ccc2Cl)cc1 | 12.1 | –
70 | O=C(O)c1ccc(N2CCN(C(=O)COc3ccc(C(F)(F)F)cc3)CC2)cc1 | 46 | 7.9
71 | O=C(O)c1ccccc1N1CCN(C(=O)COc2ccccc2C(F)(F)F)CC1 | 17.3 | 4.6
72 | CCN1CCN(c2cc(C)c3ccc(Cl)cc3n2)CC1 | 14.2 | –

Row | Structure (SMILES) | inhibition [1] [%] | inhibition [2] [%]
73 | O=C(O)c1cccc(N2CCN(C(=O)COc3ccccc3F)CC2)c1 | 10.8 | 10.9
74 | CC(C)(C)c1ccc(NC(=O)COC(=O)c2ccc([N+](=O)[O-])s2)cc1 | 10.7 | –
75 | CCOC(=O)c1c(C)[nH]c(C(=O)OCC(=O)NCc2ccco2)c1C | 15.6 | –
76 | Cc1cc(NC(=O)CSc2nc3sc4c(c3c(=O)[nH]2)CCC(C(C)(C)C)C4)no1 (stereo not drawn) | 15.4 | –
77 | O=C(COc1ccc(F)cc1)N1CCN(c2ccccc2[N+](=O)[O-])CC1 | 42.4 | 19.9
78 | CCCCOCCCNc1cc(-c2cccc(C)c2)ncn1 | 9.16 | –
79 | O=C(CCCc1ccc([N+](=O)[O-])cc1)N1CCN(c2ccccc2F)CC1 | 25.6 | –
80 | O=C(O)c1ccccc1N1CCN(C(=O)COc2cccc(C(F)(F)F)c2)CC1 | 41.3 | -3.5
81 | O=C(O)c1ccc(N2CCN(C(=O)COc3ccccc3Cl)CC2)cc1 | 27.6 | 7.3
82 | CCOc1ccc(N2C(=O)/C(=C3\C(=O)Nc4ccc(Br)cc43)SC2=S)cc1 | -3.35 | –
83 | Cc1c(Cl)c(-c2nnc(NCC(C)C)s2)nn1C | 7.92 | –
84 | COC(=O)c1sc(NC(=O)c2cc(C)ccc2Cl)c(C#N)c1C | -2.35 | –
85 | O=C(COc1ccccc1F)N1CCN(c2ccc([N+](=O)[O-])cc2)CC1 | 35.2 | –
86 | CCOc1ccc(N2C(=O)/C(=C\c3sccc3C)C(C(=O)OC)=C2C)cc1 | 4.09 | –
87 | CC(C)/C=C/C(=O)N1CCN(C(=O)C2CCC3C4CC=C5CC(O)CCC5(C)C4CCC23C)CC1 (stereo not drawn) | 13.3 | –
88 | Cc1nn(-c2ccccc2)c(O)c1/N=C1\C(=O)N(C)c2ccc(Br)cc21 | 1.44 | –
89 | Cc1cc(OCC(=O)Nc2ccc(-c3nc4ncccc4o3)cc2)ccc1Cl | 4.63 | –
90 | O=C(COc1cccc(F)c1)N1CCN(c2ccccc2[N+](=O)[O-])CC1 | 39.5 | 18.2
91 | O=C(COc1cccc(Cl)c1)N1CCN(c2ccccc2[N+](=O)[O-])CC1 | 42.7 | 24.9
92 | O=S(=O)(c1cc(-c2ccon2)cs1)N1CCN(Cc2ccc3c(c2)OCO3)CC1 | 13.4 | –
93 | O=C(O)c1ccccc1N1CCN(C(=O)COc2ccccc2Cl)CC1 | 12.1 | 1.7
94 | COc1ccc(N2C(=O)/C(=C/c3ccc(O)c([N+](=O)[O-])c3)SC2=S)cc1 | 4.83 | –
95 | O=C(O)c1ccccc1N1CCN(C(=O)COc2cccc(Cl)c2)CC1 | 24.4 | -3.3
